From ChEMBL document CHEMBL1132971, “New azolidinediones as inhibitors of protein tyrosine phosphatase 1B with antihyperglycemic properties” (J Med Chem, 2000) come the findings set out here.

Test [1] concerns Mus musculus. As to the kind of experiment: Evaluated in vivo for their ability to decrease plasma glucose levels in diabetic C57BL/KsJ db/db mouse at a dose 100 mg/kg/day; NS=not significant. It is filed as functional, organism-based. The procedure, abridged:
(§1)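 Diabetic db/db or ob/ob mice dosed orally once daily for 4 days. Plasma glucose and insulin reported as percent change from a vehicle-treated group. 4-6 mice per group. Significance set at p < 0.05 or p < 0.01 versus vehicle; NS means generally less than -15% change.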

The target in test [2] is T1, Tyrosine-protein phosphatase non-receptor type 1 (Rattus norvegicus) (UniProt P20417).
T1 sequence (whole entry): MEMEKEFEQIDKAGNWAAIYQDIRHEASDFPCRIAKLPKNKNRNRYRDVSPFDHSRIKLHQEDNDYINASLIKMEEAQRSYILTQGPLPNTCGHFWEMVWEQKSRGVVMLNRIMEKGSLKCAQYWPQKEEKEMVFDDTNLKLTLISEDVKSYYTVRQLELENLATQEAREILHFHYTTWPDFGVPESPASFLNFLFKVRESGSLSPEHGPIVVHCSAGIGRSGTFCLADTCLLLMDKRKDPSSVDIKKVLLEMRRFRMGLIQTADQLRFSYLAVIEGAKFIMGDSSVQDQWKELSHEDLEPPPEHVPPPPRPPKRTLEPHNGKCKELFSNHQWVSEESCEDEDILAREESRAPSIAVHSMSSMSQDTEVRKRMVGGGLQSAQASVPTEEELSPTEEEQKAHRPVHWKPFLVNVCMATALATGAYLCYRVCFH
The experiment in a line: Inhibition of PTPase (PTP1B) activity in rat hepatic membrane at 50 uM concentration, using pNPP as the substrate. The following applies: Liver. It is filed as cell membranes. The procedure, abridged:
(§2)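 Liver membranes from male Sprague-Dawley rats (100-150 g), about 30 µg protein per well. Preincubated 10 min at 37 °C with compound in 1.25% DMSO in 50 mM HEPES pH 7.4. Then 6.33 mM pNPP for 30 min at 37 °C, stopped with NaOH. p-Nitrophenol read at 410 nm. Run in triplicate. Reported as percent of untreated control.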

Test [3] addresses T2, Tyrosine-protein phosphatase non-receptor type 1 (Rattus norvegicus, UniProt P20417).
T2 sequence (P20417 whole entry): T1 sequence (whole entry)
The experiment in a line: Inhibition of PTPase activity in rat hepatic membrane at a concentration of 50 uM using pNPP as the substrate. It is filed as cell membranes, Liver. The procedure, abridged: as §2

Test [4] has as its system Mus musculus. The experiment in a line: Evaluated for their ability to decrease plasma insulin levels in mouse at a dose 100 mg/kg/day.; NS is non significant. The format is functional, organism-based. Put shortly:
as §1

The test system of test [5] is Mus musculus. As to the kind of experiment: Evaluated in vivo for their ability to decrease plasma glucose levels in diabetic C57BL/KsJ ob/ob mouse at a dose 100 mg/kg/day; NS is non significant. The format is functional, organism-based. Put shortly:
as §1

In test [6] the target is T1, Tyrosine-protein phosphatase non-receptor type 1 (Rattus norvegicus). The experiment in a line: Inhibition of PTPase activity using recombinant r-PTP1B as the enzyme and IR-triphosphopeptide as substrate at 50 uM. The procedure, abridged: (§3)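 Rat recombinant PTP1B in 33 mM TRIS-HCl, 2 mM EDTA, 50 mM β-mercaptoethanol, pH 7.4 (about 1000-2000 nmol/min/mg). Preincubated 10 min at 37 °C with or without compound in HEPES buffer pH 7.4. Released phosphate read by malachite green-ammonium molybdate at 650 nm against a phosphate standard. Quadruplicates. IC50 by four-parameter logistic fit.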

Test [7] has the same target. The experiment in a line: Inhibition of Protein-tyrosine phosphatase 1B activity in rat hepatic membrane at a concentration of 50 uM using pNPP as the substrate. The format is cell membranes. Conditions: Liver. Put shortly:
as §2

Test [8] has as its target T2, Tyrosine-protein phosphatase non-receptor type 1. As to the kind of experiment: Inhibition of PTPase activity using recombinant Protein-tyrosine phosphatase 1B as the enzyme and IR-triphosphopeptide as substrate.
Test [9] shares this target. The experiment in a line: Inhibition of PTPase activity using recombinant r-PTP1B as the enzyme and IR-triphosphopeptide as substrate. Put shortly: as §3
For test [10], the system named is Mus musculus. As to the kind of experiment: Evaluated for their ability to decrease plasma insulin levels in mouse at a dose 100 mg/kg/day.([…]). The format is functional. The procedure, abridged:
as §1

The test system of test [11] is Mus musculus. The experiment in a line: Evaluated in vivo for their ability to decrease plasma glucose levels in diabetic C57BL/KsJ db/db mouse at a dose 100 mg/kg/day.([…]). The format is functional. Put shortly:
as §1

The target of test [12] is T1, Tyrosine-protein phosphatase non-receptor type 1 (Rattus norvegicus). As to the kind of experiment: IC50 for PTPase activity, recombinant r-PTP1B as the enzyme .
In test [13] the test system is Mus musculus. The experiment in a line: Evaluated in vivo for their ability to decrease plasma glucose levels in diabetic C57BL/KsJ db/db mouse at a dose 100 mg/kg/day. *p indicates <0.05. It is filed as functional. The procedure, abridged: (§4)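 Mice dosed orally once daily for 4 days; plasma glucose and insulin measured and expressed as percent change versus a vehicle-treated group (mean ± SE, 4-6 mice/group). NS is generally less than -15% change. Significance is versus vehicle-treated mice.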

The test system of test [14] is Mus musculus. As to the kind of experiment: Evaluated for their ability to decrease plasma insulin levels in mouse at a dose 100 mg/kg/day,**p indicates <0.01. The format is functional. Put shortly: as §4
Test [15] deals with Mus musculus. The experiment in a line: Evaluated in vivo for their ability to decrease plasma glucose levels in diabetic C57BL/KsJ ob/ob mouse at a dose 100 mg/kg/day, **p indicates <0.01. The format is functional. The procedure, abridged:
as §4

Test [16] has as its target T1, Tyrosine-protein phosphatase non-receptor type 1 (Rattus norvegicus). As to the kind of experiment: Inhibition of PTPase activity using recombinant r-PTP1B as the enzyme and IR-triphosphopeptide as substrate at 10 uM. The procedure, abridged: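 Recombinant rat PTP1B (human 321-aa form assayed the same way), activity about 1000-2000 nmol/min/mg, preincubated with compound for 10 min at 37 °C in HEPES pH 7.4. The reaction is started with 50 µM triphosphorylated insulin receptor 1142-1153 dodecapeptide and run 30 min at 37 °C. Released phosphate read by malachite green-molybdate at 650 nm, in quadruplicate. Result is percent inhibition versus control.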

In test [17] the test system is Mus musculus. The experiment in a line: Evaluated for their ability to decrease plasma insulin levels in mouse at a dose 100 mg/kg/day. **p indicates <0.01. The format is functional. Put shortly:
as §4

For test [18], the system named is Mus musculus. As to the kind of experiment: Evaluated in vivo for their ability to decrease plasma glucose levels in diabetic C57BL/KsJ ob/ob mouse at a dose 100 mg/kg/day. It is filed as functional. The procedure, abridged:
as §4

Active and inactive are the calls of the source. The rule behind the calls is not given here.

Turning to `C/C(=C\CC1SC(=O)NC1=O)c1cccc(OCc2nc(-c3ccccc3)oc2C)c1` (configuration not stated), in the test with Mus musculus [1], the Decrease result is “inactive”. The inhibition in [2] was 5%.
Regarding `Cc1oc(-c2ccc(C(F)(F)F)cc2)nc1COc1cccc(/C(=C/Cn2oc(=O)[nH]c2=O)C(C)(C)C)c1`, the Inhibition % in test [3] stood at 24%. Also, the Decrease result with Mus musculus [4] and with Mus musculus [5] was “inactive” throughout. Further, in [6], the inhibition was 0.6%.
For the molecule `CCCC/C(=C\Cn1oc(=O)[nH]c1=O)c1cccc(OCc2cc(Cl)cc(Cl)c2)c1`, the inhibition in test [7] came out at 61%; in test [2] it was 57%. For the same molecule, the IC50 in test [8] stood at 1800 nM; in test [9] it was 800 nM.
Turning to `Cc1oc(-c2ccc(C(F)(F)F)cc2)nc1COc1cccc(/C(I)=C/Cn2oc(=O)[nH]c2=O)c1`, the Decrease with Mus musculus [10] was found to be 64%; in the test on Mus musculus [11], 38%. Besides, in test [12], the IC50 stood at 1800 nM. Besides, the inhibition in [2] stood at 51%.
`Cc1oc(-c2ccc(C(F)(F)F)cc2)nc1COc1cccc(C#CC(C)n2oc(=O)[nH]c2=O)c1` (configuration not stated): the Decrease in the test on Mus musculus [13] worked out at 30%; in the test with Mus musculus [14], 91%; in the test with Mus musculus [15], 32%. The inhibition was 56% in test [2] and 47% in [16].
`Cc1oc(-c2ccc(C(F)(F)F)cc2)nc1COc1cccc(/C(=C/Cn2oc(=O)[nH]c2=O)Cc2ccccc2)c1`: the Decrease with Mus musculus [17] is recorded as 46%; in the test on Mus musculus [18], 23%. The inhibition in test [6] came out at 0.8%.
